proCasp7 act = procaspase-7 activators, primary screen, counter-screen for procaspase-3 activator project, biochemical, absorbance, HTS, human. Caspase-7 (Homo sapiens), P55210. recombinant procaspase-7, Ac-DEVD-pNA absorbance 405 nm; D23A/D198A/D206A triple mutant, cannot self-cleave; scale: DMSO 0, 5 µM enzyme 100. activation, % at 8.5 µM. 0.093% of 330,000 active. AID 463210, 2010;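 active = percent activation above the screen-wide mean plus 3 SD, cut at about 25% in these data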
Target sequence (P55210 whole entry D23A/D198A/D206A): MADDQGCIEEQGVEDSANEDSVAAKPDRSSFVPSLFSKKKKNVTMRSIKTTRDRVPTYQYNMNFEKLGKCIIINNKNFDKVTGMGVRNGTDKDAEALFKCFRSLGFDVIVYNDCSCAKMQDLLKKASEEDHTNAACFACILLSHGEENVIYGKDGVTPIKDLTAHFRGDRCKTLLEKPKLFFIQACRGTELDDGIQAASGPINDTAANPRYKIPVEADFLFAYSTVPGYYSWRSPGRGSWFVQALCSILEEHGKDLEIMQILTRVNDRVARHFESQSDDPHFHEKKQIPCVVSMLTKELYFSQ
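Replicates: singlicate. Assay system: Procaspase-7 triple mutant (PC-7 D3A). Signal: 405 nm absorbance of p-nitroaniline. Times: 1 h preincubation, 2 h reaction. Buffer or medium: Zinc-free HEPES pH 7.4 with 300 mM NaCl, 0.01% Triton X-100. Also added: DEVD-pNA substrate. Benchmarks: DMSO wells as 0%, DMSO with 5 µM added PC-7 as 100%.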
Bfl-1 A1 inh = caspase 3/7 activation in MEF A1-2A-BIM cells, primary screen, A1 inhibitor project, cell-based, luminescence, HTS | 0.066% of 330,000 active | caspase activation, % (no concentration beside the values) | Caspase-Glo 3/7 luminescence, 3 h; percent of clofoctol response, vehicle zero;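 active = over half of replicate activation scores above 10%, or exactly half above 10 with the replicate mean above 10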
procasp3 activ = activators of human procaspase-3 D3A mutant, primary screen, biochemical, absorbance, PC-3 D3A mutant, single concentration; activation, % at 8.5 µM; 0.11% of 330,000 active; recombinant procaspase-3 D3A, Ac-DEVD-pNA absorbance 405 nm; Caspase-3 (Homo sapiens), P42574;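 active = activation above the mean of all tested compounds plus 3 SD, cut at about 21% in these data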;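 note: 0% = DMSO alone and 100% = DMSO wells spiked with extra 5 µM PC-3 D3A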
Target sequence (P42574 whole entry D9A/D28A/D175A): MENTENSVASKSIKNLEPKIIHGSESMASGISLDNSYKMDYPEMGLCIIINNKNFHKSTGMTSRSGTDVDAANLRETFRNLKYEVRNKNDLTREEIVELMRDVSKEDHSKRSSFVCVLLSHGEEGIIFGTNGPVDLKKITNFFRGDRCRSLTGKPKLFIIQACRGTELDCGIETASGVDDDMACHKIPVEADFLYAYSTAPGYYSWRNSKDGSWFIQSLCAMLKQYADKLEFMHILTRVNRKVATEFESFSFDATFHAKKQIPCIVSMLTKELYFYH
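Assay system – Procaspase-3 D3A mutant, all three cleavage aspartates alanine · Controls – DMSO-only low control, 5 µM PC-3 D3A high control · Schedule – 1 h compound preincubation, 2 h substrate hydrolysis at 25 °C · Signal – 405 nm absorbance of p-nitroaniline, reads at 0 and 120 min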
MsrA act = bovine MsrA enzyme activators, primary screen, biochemical, absorbance, HTS. purified bovine MsrA, absorbance read-out. activation, % at 10.6 µM. 0.3% of 360,000 active; in the data active = activation above about 7.5%;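 note: 0% = vehicle and 100% = reference activator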
MsrA inh = bovine MsrA enzyme inhibitors, primary screen, biochemical, absorbance, HTS; Methionine sulfoxide reductase A (Bos taurus); purified bovine MsrA, absorbance read-out; inhibition, % at 15.5 µM; 0.75% of 360,000 active; AID 651718, 2012; in the data active = inhibition above about 4.5%;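 note: 0% = vehicle wells with enzyme and 100% = reference inhibitor wells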
An asterisk follows results filed as active; ? = inconclusive; · = no result shown. Most compounds without a hit are left out; they make up all but 1.2% or so of the library.

SMILES	proCasp7 act	Bfl-1 A1 inh	procasp3 activ	MsrA act	MsrA inh
O=C(Nc1ccc(O)cc1)c1cc2ccccc2c(=O)s1	9	-2	5	1	4.7*
C[C@@H]1CN([C@@H](C)CO)C(=O)CCCn2nncc2CO[C@H]1CN(C)S(=O)(=O)c1ccc(Oc2ccccc2)nc1	·	·	·	-1	-1
CC1CCC(NC(=O)CCS(=O)(=O)c2ccc3c(c2)NC(=O)C(C)S3)CC1 (configuration not stated)	-1	1	-1	-2	1
COc1cccc(NC(=O)COC(=O)/C=C/c2ccc(Cl)cc2Cl)c1	-7	0	5	-3	0
COc1ccccc1N=Nc1c(C)n[nH]c1C	4	1	-6	-3	4.6*
C[C@@H]1OC(C2CCCCC2)N(C)[C@H]2C[C@H]3c4[nH]c5cccc(-c6ccccc6)c5c4CCN3C(=O)[C@@H]12 (some centres not stated)	·	·	·	·	1
C/C(=N/Nc1ccc(C(=O)O)cc1)c1ccc(O)c(O)c1O	-13	2	-7	-9	4.6*
O=C(N[C@H](Cc1ccccc1)C(=O)NC1CCCCC1)[C@H]1O[C@@H](n2ccc(=O)[nH]c2=O)[C@H](O)[C@@H]1O	·	·	·	·	0
COc1ccc(C(CC(=O)N2CCCC2)c2c(OC)cc(OC)c3c(-c4ccccc4)cc(=O)oc23)cc1 (configuration not stated)	10	0	5	9.0*	0
COc1ccc2cc(C)c3nnc(SCC(=O)Nc4nc(-c5ccc(F)cc5)cs4)n3c2c1	3	16*	10	-3	-1
COC(=O)c1ccc2c(c1)C(C)(C)C(/C=C/c1ccc(O)cc1)=[N+]2C	-12	10*	-14	2	2
CC(=O)c1ccc(-c2ccc(C(=O)N3CCC(C(N)=O)CC3)o2)cc1	-3	1	-1	-4	7.6*
CCN(CC)S(=O)(=O)c1ccc(N=Nc2c(C)[nH]n(C(N)=S)c2=O)cc1	-12	-6	-14	-12	4.5*
O=C(CCS(=O)(=O)c1ccccc1)N(CCCN1CCOCC1)c1nc2ccc(F)cc2s1	4	5.3*	-2	-5	0
CC(=O)Nc1ccc(N2CCc3c(C)c(C#N)c4nc5ccccc5n4c32)cc1	90*	0	65*	·	·
COc1ccccc1-c1ccc(OCCCN2CCC(C(O)(c3ccccc3)c3ccccc3)CC2)cc1	·	·	·	·	0
COC(=O)c1cc2c(c3c4cc(F)ccc4n(S(=O)(=O)c4ccccc4)c13)C(=O)N(Cc1ccc(N(C)C)cc1)C2	·	·	·	·	0
Cc1cc2n(n1)C(c1ccc(N(C)C)cc1)Nc1ccccc1-2 (configuration not stated)	47*	-1	20	-4	4
CC(=O)c1cccc(OCC(=O)NC2CCCCCC2)c1	·	·	·	-4	-1
COc1ccc(/C=C\c2nc(=O)c3ccccc3o2)cc1	·	·	·	-5	4.7*
COc1ccc(C(=O)c2c(C(F)(F)F)oc3c2C(=O)c2ccccc2C3=O)cc1OC	-2	0	5	1	47*
Clc1cccc(-c2ccc(/C=N/n3cnnc3)o2)c1	10	0	5	-12	4.6*
CCOC(=O)/C(=C\c1ccccc1)C(=O)c1cc(C(C)=O)c(Nc2ccccc2)s1	6	-1	9	-2	-1
Cc1cc(=O)n(-c2ccccc2Cl)[nH]1	-2	-1	-2	-9	0
COc1ccc(C(=O)NC(CCSC)C(=O)NC2CC2)cc1 (configuration not stated)	7	1	0	-1	0
SMILES	proCasp7 act	Bfl-1 A1 inh	procasp3 activ	MsrA act	MsrA inh
CC(=O)Nc1ccc(NC(=O)COC(=O)c2ccc(S(=O)(=O)N(C)c3ccccc3)cc2)cc1	·	·	·	1	0
COc1cc(/C=N/NC(=O)c2ccc(NC(=O)C3CCCCC3)cc2)ccc1O	·	0	·	-6	4
O=C(Nc1ccc(Cl)cc1)c1nc[nH]c1C(=O)NCCCNC(=O)c1[nH]cnc1C(=O)Nc1ccc(Cl)cc1	-3	13*	-2	·	·
CCc1nc2ccc(C(=O)NCCCN3CCCC3=O)cn2c1N(C)C(=O)Nc1ccccc1OC	·	·	·	-1	-1
CC(C)(C)c1cc(C(c2cccnc2)N2CCN(CCO)CC2)cc(C(C)(C)C)c1O (configuration not stated)	13	25*	0	-7	-1
CCOC(=O)c1c(C)oc2c1c(CN1CCN(C(=O)OCC)CC1)c(O)c1ccccc12	6	20*	5	-1	1
O=C1c2ccccc2C(=O)c2c1ncn2-c1ccccc1	5	0	-5	6	0
Nc1nc(N)nc(-c2cccc(Br)c2)n1	·	·	·	-11	1
Cc1c(NC(=S)N/N=C/c2ccc(O)cc2)c(=O)n(-c2ccccc2)n1C	1	-1	-98	-3	4.8*
O=[N+]([O-])c1c(NCCCO)cc(Sc2ccc(Cl)cc2)c2nonc12	7	2	-2	-3	0
CC(/C=C/c1ccc(C)o1)=C\C(=O)O	-18	-1	-10	20*	2
Cc1cc(N2CCN(CC(C)(C)O)C[C@H]2C)ccc1N1CCN(Cc2ccccc2)[C@H](C)C1	·	·	·	·	2
CN1CCN(C(=O)/C(=C/c2ccc(N(C)C)cc2)NC(=O)c2ccccc2)CC1	0	-1	-2	-4	4.6*
CC1=C(C(=O)Nc2ccccc2F)C(c2cccs2)NC(=S)N1 (configuration not stated)	-3	0	-9	-5	0
CN(Cc1ccc2c(c1)CCCN2C)C(=O)[C@@H](Cc1ccccc1)NC(=O)[C@H]1O[C@@H](n2ccc(=O)[nH]c2=O)[C@H](O)[C@@H]1O	·	·	·	·	-1
NS(=O)(=O)c1cc(C(=O)OCC(=O)Nc2ccc3[nH]c(=O)[nH]c3c2)ccc1Cl	3	0	-4	0	1
CCCSc1nnc(NC(=O)CSc2sc3c(O)cc(=O)[nH]c3c2C#N)s1	-18	0	-9	-4	1
COc1cc(/C=C(/C#N)C(=O)NCCc2c[nH]c3ccccc23)ccc1OCc1ccccc1F	-2	9.4*	4	-2	0
CC(C)OC(=O)n1c(=S)oc2ccccc21	-1	0	-7	-1	1
CCN(CC)c1ccc(NC2=C(Cl)C(=O)c3ccccc3C2=O)cc1	-7	?	-15	-3	·
CN1CCN(c2ccc(CNC(=O)c3ccc(-c4ccc(F)c(F)c4)c4ccoc34)cc2)CC1	·	·	·	-6	0
O=C(/C=C/c1ccc2c(c1)OCO2)Nc1nc(-c2ccccc2)cs1	16	0	5	-3	4.8*
